Measured values taken from ChEMBL document CHEMBL4425130, “Macrocyclic Prodrugs of a Selective Nonpeptidic Direct Thrombin Inhibitor Display High Permeability, Efficient Bioconversion but Low Bioavailability” (J Med Chem, 2016).
Converted amounts (≈) assume the structure as drawn. One block for each compound: values may come before it.

How the values were obtained:
[1] = rat, isolated protein, 40 min, 4 µM
[2] = Solubility of the compound in phosphate buffer at pH 7.4 at 25 degC after 24 hrs by ultraperformance LC/MS/MS method
[3] = Apparent permeability across apical to basolateral side in human Caco2 cells at 10 uM after 45 to 120 mins by ultraperformance LC/MS/MS method; conditions: Caco-2
[4] = Efflux ratio of apparent permeability across basolateral to apical over apical to basolateral side in human Caco2 cells at 10 uM after 45 to 120 mins by ultraperformance LC/MS/MS method; conditions: Caco-2
[5] = Prodrug conversion in human plasma assessed as esterase-mediated metabolite formation after 4 hrs; assay type: ADME, cell-free
[6] = Prodrug conversion in rat hepatocytes assessed as esterase-mediated 3-((3-(2-(2-(Aminomethyl)-5-chlorobenzylamino)-2-oxoethyl)-4-methyl-2-oxo-5,6-dihydropyridin-1(2H)-ylamino)methyl)benzoic acid formation at 4 uM after 40 mins by ultraperformance liquid chromatographic method; assay type: ADME, cell-based
[7] = Prodrug conversion in human liver microsomes assessed as 3-((3-(2-(2-(Aminomethyl)-5-chlorobenzylamino)-2-oxoethyl)-4-methyl-2-oxo-5,6-dihydropyridin-1(2H)-ylamino)methyl)benzoic acid formation in presence of NADPH; assay type: ADME, Microsome
[8] = Prodrug conversion in human liver microsomes assessed as 3-((3-(2-(2-(Aminomethyl)-5-chlorobenzylamino)-2-oxoethyl)-4-methyl-2-oxo-5,6-dihydropyridin-1(2H)-ylamino)methyl)benzoic acid formation in absence of NADPH; assay type: ADME, Microsome
physchem = conditions: 1-octanol/phosphate buffer, pH 7.4
[9] = Intrinsic clearance in Sprague-Dawley rat liver microsomes at 1 umol/L after 7 to 30 mins by LC-MS/MS method; assay type: ADME, Microsome; conditions: read-out: CLH
Cytochrome P450 3A4 = Cytochrome P450 3A4 (Homo sapiens, UniProt P08684); assay: Inhibition of human CYP3A4; assay type: ADME
Plasma = assay: Anticoagulant activity in human citrated plasma assessed as concentration required to double activated partial thromboplastin time after 3 mins by coagulation analyser; assay type: functional, cell-free; conditions: 0.05 h
Rattus norvegicus = species: Rattus norvegicus; assay: Antithrombotic activity in rat caval vein thrombosis model assessed as prevention of venous thrombosis; assay type: functional, organism-based
Prothrombin = Prothrombin (Homo sapiens, UniProt P00734); assay: Inhibition of human alpha-thrombin using S-2366 as substrate after 40 mins
Serine protease 1 = Serine protease 1 (Homo sapiens, UniProt P07477); assay: Inhibition of human trypsin 1 using S-2222 as substrate preincubated for 300 secs followed by substrate addition measured after 40 mins
Summary of the method: (§1)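 Human proteases assayed at one substrate concentration with ten inhibitor concentrations at 37 °C, ≤1.3% DMSO, in an enzyme-specific Tris-HCl pH 7.4 buffer. Enzyme and inhibitor preincubated 300 s, then substrate added; absorbance read at 405 nm after 40 min. IC50 converted to Ki by IC50 = Ki(1+S/KM), using KM measured under assay conditions.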

[10] = Inhibition of human tissue factor/F7a using spectrozyme as substrate preincubated for 300 secs followed by substrate addition measured after 40 mins
Summary of the method: as §1

Coagulation factor IX = Coagulation factor IX (Homo sapiens, UniProt P00740); assay: Inhibition of human F9a using pefachrome F9a as substrate preincubated for 300 secs followed by substrate addition measured after 40 mins
Coagulation factor X = Coagulation factor X (Homo sapiens, UniProt P00742); assay: Inhibition of human F10a using S-2765 as substrate preincubated for 300 secs followed by substrate addition measured after 40 mins
Summary of the method: as §1

Coagulation factor XI = Coagulation factor XI (Homo sapiens, UniProt P03951); assay: Inhibition of human F11a using S-2366 as substrate preincubated for 300 secs followed by substrate addition measured after 40 mins
Summary of the method: as §1

Plasminogen = Plasminogen (Homo sapiens, UniProt P00747); assay: Inhibition of human plasmin using S-2366 as substrate preincubated for 300 secs followed by substrate addition measured after 40 mins
Summary of the method: as §1

[11] = target: Thrombin & trypsin (Homo sapiens) (UniProt P00734+P07477+P07478+P35030); assay: Selectivity ratio of Ki for human trypsin 1 to Ki for human alpha-thrombin; assay type: protein assay
Homo sapiens [12] = species: Homo sapiens; assay: Selectivity ratio of Ki for human tissue factor/F7a to Ki for human alpha-thrombin
Homo sapiens [13] = species: Homo sapiens; assay: Selectivity ratio of Ki for human F9a to Ki for human alpha-thrombin
Homo sapiens [14] = species: Homo sapiens; assay: Selectivity ratio of Ki for human F10a to Ki for human alpha-thrombin
Homo sapiens [15] = species: Homo sapiens; assay: Selectivity ratio of Ki for human F11a to Ki for human alpha-thrombin
Homo sapiens [16] = species: Homo sapiens; assay: Selectivity ratio of Ki for human plasmin to Ki for human alpha-thrombin
[17] = Drug level in human hepatocytes treated with 25-Chloro-18-methyl-13,14,17,20,22,23-hexahydro-1H,7H-15,19-methano-8,12-(metheno)-4,6,2,14,15,22-benzodioxatetraazacyclopentacosine-3,7,21,28(1H,16H)-tetrone assessed as esterase-mediated compound formation at 4 uM after 40 mins by ultraperformance liquid chromatographic method; assay type: ADME, cell-based; conditions: isolated protein
Summary of the method: (§2)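 Cryopreserved human hepatocytes at 10^6 viable cells/mL, thawed and pre-warmed 10 min at 37 °C. Compound added from CH3CN stock at 4 µM final. Incubated 40 min, then quenched in cold CH3CN, with compound-free incubations as blanks. Metabolites assigned by LC-MS product ion spectra.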

[18] = (§3) Drug level in human hepatocytes treated with 25-Chloro-5,18-dimethyl-13,14,17,20,22,23-hexahydro-1H,7H-15,19-methano-8,12-(metheno)-4,6,2,14,15,22-benzodioxatetraazacyclopentacosine-3,7,21,28(2H,16H)-tetrone assessed as esterase-mediated compound formation at 4 uM after 40 mins by ultraperformance liquid chromatographic method; assay type: ADME, cell-based; conditions: isolated protein
Summary of the method: as §2

[19] = as §3, with “rat” for “human”; assay type: ADME, cell-based; conditions: isolated protein
[20] = Drug level in human liver microsomes treated with treated with 25-Chloro-18-methyl-13,14,17,20,22,23-hexahydro-1H,7H-15,19-methano-8,12-(metheno)-4,6,2,14,15,22-benzodioxatetraazacyclopentacosine-3,7,21,28(1H,16H)-tetrone in presence of NADPH; assay type: ADME, Microsome
[21] = Drug level in human liver microsomes treated with treated with 25-Chloro-18-methyl-13,14,17,20,22,23-hexahydro-1H,7H-15,19-methano-8,12-(metheno)-4,6,2,14,15,22-benzodioxatetraazacyclopentacosine-3,7,21,28(1H,16H)-tetrone in absence of NADPH; assay type: ADME, Microsome
[22] = Drug level in human liver microsomes treated with treated with 25-Chloro-5,18-dimethyl-13,14,17,20,22,23-hexahydro-1H,7H-15,19-methano-8,12-(metheno)-4,6,2,14,15,22-benzodioxatetraazacyclopentacosine-3,7,21,28(2H,16H)-tetrone in presence of NADPH; assay type: ADME, Microsome
[23] = Drug level in human liver microsomes treated with treated with 25-Chloro-5,18-dimethyl-13,14,17,20,22,23-hexahydro-1H,7H-15,19-methano-8,12-(metheno)-4,6,2,14,15,22-benzodioxatetraazacyclopentacosine-3,7,21,28(2H,16H)-tetrone in absence of NADPH; assay type: ADME, Microsome
[24] = Clearance in Han Wistar rat at 0.5 umol/kg, iv by LC-MS/MS method; assay type: ADME, organism-based; conditions: in vivo
Summary of the method: (§4)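 Male Han Wistar rats, cannulated in the carotid artery for sampling and the jugular vein for i.v. dosing, one week before the study (two days before for intraduodenal dosing). Single doses: 0.5 µmol/kg i.v., or 1 µmol/kg by gavage or intraduodenally. Vehicles were 5% mannitol in water or DMA:TEG:water (1:1:1). Plasma sampled up to 24 h and analysed by LC-MS/MS. Non-compartmental analysis; means of n=3, with F from mean AUCinf.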

[25] = Volume of distribution at steady state in Han Wistar rat at 0.5 umol/kg, iv by LC-MS/MS method; assay type: ADME, organism-based; conditions: in vivo, read-out: Vdss
Summary of the method: as §4

[26] = Apparent terminal half life in Han Wistar rat at 0.5 umol/kg, iv by LC-MS/MS method; assay type: ADME, organism-based; conditions: in vivo, read-out: betat1/2(app) (converted)
Summary of the method: as §4

[27] = AUCinfinity in Han Wistar rat at 0.5 umol/kg, iv by LC-MS/MS method; assay type: ADME, organism-based; set-up: dose 0.5 umol/kg, time infinity, route intravenous; conditions: in vivo
Summary of the method: as §4

[28] = Apparent terminal half life in Han Wistar rat at 1 umol/kg, po administered via gavage by LC-MS/MS method; assay type: ADME, organism-based; conditions: in vivo, read-out: betat1/2(app) (converted)
Summary of the method: as §4

[29] = AUCinfinity in Han Wistar rat at 1 umol/kg, po administered via gavage by LC-MS/MS method; assay type: ADME, organism-based; set-up: dose 1 umol/kg, time infinity, route oral; conditions: in vivo
Summary of the method: as §4

[30] = Oral bioavailability in Han Wistar rat at 1 umol/kg administered via gavage by LC-MS/MS method; assay type: ADME, organism-based; conditions: in vivo
Summary of the method: as §4

[31] = Cmax in Han Wistar rat at 1 umol/kg, po administered via gavage by LC-MS/MS method; assay type: ADME, organism-based; set-up: dose 1 umol/kg, route oral; conditions: in vivo
Summary of the method: as §4

Cytochrome P450 3A4, sequence (P08684 whole entry): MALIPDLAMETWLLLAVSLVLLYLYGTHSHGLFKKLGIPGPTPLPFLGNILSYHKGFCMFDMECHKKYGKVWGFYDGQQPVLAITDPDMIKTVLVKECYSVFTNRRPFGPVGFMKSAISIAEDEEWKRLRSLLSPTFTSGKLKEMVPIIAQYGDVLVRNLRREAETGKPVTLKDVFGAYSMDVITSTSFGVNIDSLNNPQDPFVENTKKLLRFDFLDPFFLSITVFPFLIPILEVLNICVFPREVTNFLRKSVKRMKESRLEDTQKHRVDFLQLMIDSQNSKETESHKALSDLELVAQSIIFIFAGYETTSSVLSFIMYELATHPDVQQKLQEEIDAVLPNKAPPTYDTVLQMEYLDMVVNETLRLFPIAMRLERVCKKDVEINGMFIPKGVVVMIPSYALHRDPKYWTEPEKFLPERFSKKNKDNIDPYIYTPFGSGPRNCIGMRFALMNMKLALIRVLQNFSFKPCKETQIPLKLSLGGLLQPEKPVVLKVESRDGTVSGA
Coagulation factor XI, sequence (P03951 19-387 limits assumed): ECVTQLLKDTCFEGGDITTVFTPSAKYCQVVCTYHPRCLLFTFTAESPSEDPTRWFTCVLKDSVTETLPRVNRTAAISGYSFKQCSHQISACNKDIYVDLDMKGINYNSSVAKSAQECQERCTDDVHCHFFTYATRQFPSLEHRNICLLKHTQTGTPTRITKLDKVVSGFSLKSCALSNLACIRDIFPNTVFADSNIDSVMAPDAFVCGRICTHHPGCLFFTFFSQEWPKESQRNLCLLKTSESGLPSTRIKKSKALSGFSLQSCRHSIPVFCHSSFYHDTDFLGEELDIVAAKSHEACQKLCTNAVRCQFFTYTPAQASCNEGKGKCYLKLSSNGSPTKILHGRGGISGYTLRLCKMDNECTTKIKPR
Coagulation factor XI, sequence (P03951 388-625 limits assumed): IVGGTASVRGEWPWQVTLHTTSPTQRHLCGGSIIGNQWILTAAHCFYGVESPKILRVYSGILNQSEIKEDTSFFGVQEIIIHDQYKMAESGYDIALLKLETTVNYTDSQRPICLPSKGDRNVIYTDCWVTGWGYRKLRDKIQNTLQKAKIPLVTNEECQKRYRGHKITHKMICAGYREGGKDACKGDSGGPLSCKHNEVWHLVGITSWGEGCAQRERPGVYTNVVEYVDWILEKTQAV
Plasminogen, sequence (P00747 97-580 limits assumed): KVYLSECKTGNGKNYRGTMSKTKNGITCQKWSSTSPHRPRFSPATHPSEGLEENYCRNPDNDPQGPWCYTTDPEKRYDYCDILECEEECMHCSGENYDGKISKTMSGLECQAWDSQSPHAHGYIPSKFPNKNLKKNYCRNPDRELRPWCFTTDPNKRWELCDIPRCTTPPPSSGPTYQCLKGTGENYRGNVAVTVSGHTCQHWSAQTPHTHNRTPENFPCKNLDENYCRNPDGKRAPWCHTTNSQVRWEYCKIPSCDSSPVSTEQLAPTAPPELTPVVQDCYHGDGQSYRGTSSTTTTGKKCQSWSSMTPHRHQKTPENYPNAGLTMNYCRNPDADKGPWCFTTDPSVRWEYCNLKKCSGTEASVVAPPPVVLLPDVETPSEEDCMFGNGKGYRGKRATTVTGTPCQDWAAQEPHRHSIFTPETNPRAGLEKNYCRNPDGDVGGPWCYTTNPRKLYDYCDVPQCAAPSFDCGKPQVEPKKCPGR
Plasminogen, sequence (P00747 581-810 limits assumed): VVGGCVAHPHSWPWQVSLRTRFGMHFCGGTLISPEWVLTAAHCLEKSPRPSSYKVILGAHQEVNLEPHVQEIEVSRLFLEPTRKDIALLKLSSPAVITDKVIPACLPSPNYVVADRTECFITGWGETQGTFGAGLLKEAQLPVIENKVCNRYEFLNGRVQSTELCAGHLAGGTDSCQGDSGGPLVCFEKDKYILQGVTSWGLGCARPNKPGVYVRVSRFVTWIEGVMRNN
Coagulation factor X, sequence (P00742 41-179 limits assumed): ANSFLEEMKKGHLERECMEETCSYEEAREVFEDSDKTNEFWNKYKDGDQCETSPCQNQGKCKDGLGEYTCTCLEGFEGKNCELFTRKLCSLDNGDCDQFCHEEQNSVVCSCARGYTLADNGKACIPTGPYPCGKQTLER
Coagulation factor X, sequence (P00742 235-488 limits assumed): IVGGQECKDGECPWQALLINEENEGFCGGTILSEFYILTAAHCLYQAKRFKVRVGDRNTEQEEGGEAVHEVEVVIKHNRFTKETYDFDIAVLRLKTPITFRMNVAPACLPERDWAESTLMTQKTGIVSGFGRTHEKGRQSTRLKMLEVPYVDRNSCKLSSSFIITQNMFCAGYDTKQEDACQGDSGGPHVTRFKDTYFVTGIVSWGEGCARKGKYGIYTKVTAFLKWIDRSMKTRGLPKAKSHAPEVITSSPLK
Serine protease 1, sequence (P07477 whole entry): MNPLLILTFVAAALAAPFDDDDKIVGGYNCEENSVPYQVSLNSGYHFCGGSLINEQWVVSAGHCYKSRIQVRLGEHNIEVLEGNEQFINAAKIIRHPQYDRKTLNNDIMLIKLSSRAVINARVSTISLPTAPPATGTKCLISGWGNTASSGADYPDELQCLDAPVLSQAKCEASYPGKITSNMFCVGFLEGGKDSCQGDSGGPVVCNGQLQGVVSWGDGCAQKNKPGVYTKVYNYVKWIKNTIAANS
Coagulation factor IX, sequence (P00740 47-191 limits assumed): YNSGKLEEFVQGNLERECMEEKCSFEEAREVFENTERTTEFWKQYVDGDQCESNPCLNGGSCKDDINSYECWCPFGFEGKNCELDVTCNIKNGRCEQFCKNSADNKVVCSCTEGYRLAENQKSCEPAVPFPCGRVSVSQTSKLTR
Coagulation factor IX, sequence (P00740 227-461 limits assumed): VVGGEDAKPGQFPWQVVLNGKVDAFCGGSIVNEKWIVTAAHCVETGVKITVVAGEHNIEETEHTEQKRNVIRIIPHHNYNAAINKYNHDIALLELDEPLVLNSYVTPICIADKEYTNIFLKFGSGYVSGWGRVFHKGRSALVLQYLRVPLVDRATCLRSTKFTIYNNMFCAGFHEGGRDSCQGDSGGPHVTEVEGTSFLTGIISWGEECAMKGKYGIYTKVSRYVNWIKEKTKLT

SMILES: C=O [FORMALDEHYDE]
Drug metabolism [1]: Metabolite_Detected

solubility at 24 h [2]: 340 µM (≈ 184 µg/mL)
Papp A→B at 10 µM [3]: 45 ×10⁻⁶ cm/s
efflux ratio at 10 µM [4]: 4.8
Drug metabolism [5]: Metabolite_Notdetected
Drug metabolism [6]: Metabolite_Detected
Drug metabolism [7]: Metabolite_Detected
Drug metabolism [8]: Metabolite_Detected
logD at 3 h (physchem): 2.6
SMILES: CC1=C2CC(=O)NCc3cc(Cl)ccc3CNC(=O)OC(C)OC(=O)c3cccc(c3)CNN(CC1)C2=O (stereo unspecified)

microsomal CLint at 1 µM [9]: < 15 µL/min/mg
IC50 (Cytochrome P450 3A4): > 50 µM
IC50 (Plasma): 1.2 µM
IC50 (Rattus norvegicus): 0.097 µM
Ki (Prothrombin): 0.0046 µM
Ki (Serine protease 1): > 5.4 µM
Ki [10]: > 33 µM
Ki (Coagulation factor IX): > 29 µM
Ki (Coagulation factor X): > 17 µM
Ki (Coagulation factor XI): > 19 µM
Ki (Plasminogen): > 19 µM
Ratio Ki [11]: > 1000
Ratio Ki (Homo sapiens [12]): > 1000
Ratio Ki (Homo sapiens [13]): > 1000
Ratio Ki (Homo sapiens [14]): > 1000
Ratio Ki (Homo sapiens [15]): > 1000
Ratio Ki (Homo sapiens [16]): > 1000
solubility at 24 h [2]: > 100 µM
Papp A→B at 10 µM [3]: 0.1 ×10⁻⁶ cm/s
efflux ratio at 10 µM [4]: 2.4
Drug metabolism [17]: Metabolite_Detected
Drug metabolism [18]: Metabolite_Detected
Drug metabolism [19]: Metabolite_Detected
Drug metabolism [20]: Metabolite_Detected
Drug metabolism [21]: Metabolite_Detected
Drug metabolism [22]: Metabolite_Detected
Drug metabolism [23]: Metabolite_Detected
clearance [24]: 32.4 mL/min/kg
Vd [25]: 0.23 L/kg
half-life [26]: 21 min
AUC(0-inf) [27]: 0.258 µM·h
half-life [28]: 33.6 min
AUC(0-inf) [29]: 0.0025 µM·h
bioavailability [30]: 0.5%
Cmax [31]: 4 nM
Drug metabolism [1]: Metabolite_Detected
logD at 3 h (physchem): -0.5
SMILES: CC1=C(CC(=O)NCc2cc(Cl)ccc2CN)C(=O)N(NCc2cccc(C(=O)O)c2)CC1
